RGS4 pot = RGS4 potentiators or activators, primary screen, cell-based, HEK293 M3R inducible RGS4, calcium flux. carbachol calcium flux Fluo4; active compounds read low. B-score at 10 µM. 310,000 tested, 0.92% active;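 active means B-score of the integrated calcium signal more than 4 SD below the library mean, with starting fluorescence not abnormally high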;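 further: negative B-score means reduced calcium response which marks RGS4 activation or potentiation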
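Material: Inducible-RGS4 HEK293 cells carrying M3 receptor; also added: carbachol at ECmax as muscarinic agonist stimulus; incubation: compound preincubation 20 min at room temperature before agonist; signal: Fluo4-AM (2 µM) calcium-flux fluorescence, kinetic read; measure: integrated calcium ratio converted to B score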
Kir21 inh = inhibitors of mouse Kir2.1 inward-rectifier potassium channel. Inward rectifier potassium channel 2 (Mus musculus), P35561. HEK293-Kir2.1, FluxOR thallium flux fluorescence; active compounds read low. B-score at 10 µM. 310,000 tested, 0.85% active;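 active means fluorescence ratio B-score at or below minus 3 SD of library scores, with starting-brightness B-score within 2 SD, cut at about -4.2 in these data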;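 further: channel flux triggered by added potassium and thallium sulfate stimulus; B-score of peak minus minimum fluorescence over baseline after thallium stimulus; more negative B-score means stronger Kir2.1 block with less thallium influx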
Target sequence (P35561 whole entry, looked up): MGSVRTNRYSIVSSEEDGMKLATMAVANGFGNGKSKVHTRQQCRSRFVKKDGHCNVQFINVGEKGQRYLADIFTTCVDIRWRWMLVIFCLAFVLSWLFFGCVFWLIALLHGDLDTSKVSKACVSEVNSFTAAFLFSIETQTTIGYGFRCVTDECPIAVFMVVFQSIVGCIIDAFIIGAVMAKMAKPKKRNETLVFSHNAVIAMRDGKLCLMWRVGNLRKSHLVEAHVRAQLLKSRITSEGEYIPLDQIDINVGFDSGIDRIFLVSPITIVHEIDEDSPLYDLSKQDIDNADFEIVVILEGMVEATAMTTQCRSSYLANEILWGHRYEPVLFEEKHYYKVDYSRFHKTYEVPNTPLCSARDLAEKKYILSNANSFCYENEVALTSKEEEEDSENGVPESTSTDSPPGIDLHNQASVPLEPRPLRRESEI
RGS4 block = RGS4 inhibitors, primary screen, cell-based, HEK293 M3R inducible RGS4, calcium flux; Regulator of G-protein signaling 4 (Homo sapiens), P49798; B-score at 10 µM; Fluo-4 calcium flux; active compounds read high; triggered by carbachol at its EC20; 310,000 tested, 0.45% active;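 active means B-score, a plate-corrected calcium signal, over three deviations above library mean, with baseline fluorescence within five deviations of library mean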;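 further: RGS4 expression induced by doxycycline in cells with stable M3 receptor; B-score is computed from the integrated fluorescence ratio over baseline after carbachol; higher B-score means a larger calcium signal and so more RGS4 inhibition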
Target sequence (P49798 whole entry, looked up): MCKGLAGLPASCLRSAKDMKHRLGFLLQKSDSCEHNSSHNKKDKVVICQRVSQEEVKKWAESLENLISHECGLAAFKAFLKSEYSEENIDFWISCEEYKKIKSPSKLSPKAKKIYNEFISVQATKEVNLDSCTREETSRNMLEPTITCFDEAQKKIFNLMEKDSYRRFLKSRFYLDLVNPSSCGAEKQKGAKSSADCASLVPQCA
MrgX1 ag = agonists of human MrgX1 receptor, primary screen, HEK293 cells, Fluo-4 calcium flux | Fluo-4 calcium fluorescence, agonist mode; active compounds read high | 310,000 tested, 0.44% active | AID 588627, 2011 | B-score at 10 µM;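 active means calcium response B-score plate-corrected fluorescence ratio at least 3 library SD, with starting fluorescence B-score inside 5 SD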
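System: HEK293 cells stably expressing human MrgX1 receptor; Dosing: test compound in the initial addition of three; Schedule: overnight plating, then 30 min 37 °C plus 30 min room-temperature dye loading; Detection: kinetic calcium dye fluorescence, Fluo-4 NW; Controls: per-plate positive and negative controls for Z′ factor.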
MrgX1 antagonist = antagonists of human MrgX1 receptor, primary screen, HEK293 cells, Fluo-4 calcium flux. BAM8-22 antagonism; active compounds read low. AID 588676, 2011. 310,000 tested, 1.3% active. Mas-related G-protein coupled receptor member X1 (Homo sapiens), Q96LB2. B-score at 10 µM;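 active means calcium-response B-score plate-corrected more than 3 library SD below zero, starting fluorescence within 5 deviations, no agonist response on first addition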;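 further: peak minus trough fluorescence over baseline after final BAM8-22 challenge near maximal dose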
MrgX1 allo act = positive allosteric modulators of MrgX1, primary screen, HEK293 cells, Fluo-4 calcium flux; FDSS; active compounds read high; B-score at 10 µM; 310,000 tested, 0.63% active; AID 588675, 2011;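 active means plate-corrected calcium response at least 3 library SD above typical, normal starting fluorescence, not activating the receptor alone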;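 further: compound read alongside a low EC10 to EC30 dose of BAM8-22 agonist; peak minus trough fluorescence over baseline measured at the second addition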
MrgX1 ant reconf = MrgX1 receptor antagonists, duplicate retest, confirmation, HEK293 cells, Fluo-4 calcium flux; shares compounds with MrgX1 antagonist; BAM8-22 calcium flux; active compounds read low; remaining BAM8-22 calcium response % of control (active compounds read low), % at 10 µM; 2,300 tested, 19% active; AID 602420, 2012;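 active means remaining agonist calcium response no higher than 100% minus 3 SD of agonist-only control wells, with starting fluorescence near control levels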;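 further: agonist BAM8-22 given at a near maximal EC90 to ECmax level; peak minus minimum fluorescence divided by baseline after agonist addition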
HEK293 Ca flux = nonspecific calcium signal in parental HEK293, confirmation, counter-screen for MrgX1 antagonist project, parental HEK293 cells, Fluo-4 calcium flux | Fluo-4 calcium fluorescence, FDSS | fluorescence ratio F(max-min)/F0 at 10 µM | shares compounds with MrgX1 antagonist | 4,000 tested, 2% active;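 active means duplicate-averaged calcium fluorescence ratio at least three times the standard deviation of buffer wells, a nonspecific response in parental cells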
HEK293 Ca counter = calcium response in parental HEK293 cells, primary screen, counter-screen for MrgX1 allosteric activator project, cell-based, Fluo-4 calcium flux, duplicate; shares compounds with MrgX1 antagonist; Fluo-4 fluorescence ratio; active compounds read high; fluorescence ratio F(max-min)/F0 at 10 µM; 4,000 tested, 0.4% active;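 active means calcium fluorescence ratio, averaged over duplicates, at least 3 SD of the buffer-well ratio, meaning a nonspecific response in receptor-free cells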;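 further: untransfected parental HEK293 lacking MrgX1 used as counterscreen for MrgX1 allosteric activators; fluorescence change taken during the second addition on a kinetic imager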
HEK293 Ca cntr2 = calcium response in parental HEK293 cells, primary screen, counter-screen for MrgX1 agonist project, cell-based, Fluo-4 calcium flux, duplicate, agonist mode. shares compounds with MrgX1 antagonist. Fluo-4 calcium fluorescence (FDSS); active compounds read high. fluorescence ratio F(max-min)/F0 at 10 µM. 4,000 tested, 8.7% active. AID 624115, 2012;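 active means calcium fluorescence ratio at least three times the spread of buffer wells, meaning a non-specific response in parental cells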
An asterisk follows results filed as active; i = inactive; . = no result given. A selection: hits, their analogues and other compounds. The true share with any hit is near 4.1%.

SMILES	RGS4 pot	Kir21 inh	RGS4 block	MrgX1 ag	MrgX1 antagonist	MrgX1 allo act	MrgX1 ant reconf	HEK293 Ca flux	HEK293 Ca counter	HEK293 Ca cntr2
CC(=O)N1CCN(c2ccc(NC(=O)COc3ccc(Cl)cc3Cl)cc2)CC1	i	0.05	i	i	-7*	i	85%*	i	i	i
S=C(Nc1ccc2c(c1)OCCO2)Nc1ccc2c(c1)OCO2	i	0.14	i	i	i	i	.	.	.	.
COc1ccc(S(=O)(=O)Nc2nc3ccccc3nc2Nc2ccc3c(c2)OCO3)cc1	i	-0.46	i	i	-5.1*	i	i	i	i	i
CCCCCCCCCCOC(=O)Cn1c(COc2ccccc2C)[n+](C)c2ccccc21	-7.4*	-8.9*	i	i	-12*	i	i	i	i	i
Cc1ccc(NC(=O)CC2C(=O)NC3CCCCC3N2C(=O)c2ccc(F)cc2)cc1C (centres undefined)	i	0.61	i	i	i	i	.	.	.	.
Cc1ccc(C(=O)OCc2nnc(-c3ccccc3)o2)cc1S(=O)(=O)N1CCOCC1	i	0.68	i	i	-4.6*	i	83%*	i	i	i
O=C(CSC1=NC(=O)C(Cc2ccccc2)C(=O)N1)NC1CCCCC1 (centres undefined)	i	0.77	i	i	i	i	.	.	.	.
CCc1ccc(S(=O)(=O)/N=C2\C=C(Nc3ccc(C(=O)O)cc3)C(=O)c3ccccc32)cc1	i	0.11	i	i	-7.7*	i	85%*	i	i	i
COc1ccc(NC(=O)CCOc2ccccc2C)cc1S(=O)(=O)N1CCCCC1	i	-0.31	i	i	-5.4*	i	i	i	i	i
COc1cc(/C=C2/C(=N)N3OC(C)=CC3=NC2=O)ccc1OC(=O)c1ccco1	i	0.1	i	i	i	i	.	.	.	.
CC(=O)Nc1ccc(S(=O)(=O)Nc2nc3ccccc3nc2Nc2ccc(N)cc2)cc1	i	-0.44	i	i	-6.2*	i	75%*	i	i	i
COc1cc(C(O)CO)ccc1O (centres undefined)	.	.	.	i	i	i	.	.	.	.
OCCc1c[nH]c2ccc(OCc3ccccc3)cc12	i	-1.9	i	i	i	i	.	.	.	.
CC(=O)OC1CCC2(C)C(COc3ccc4ccc(=O)oc4c3)C(C)(O)CCC2C1(C)C (centres undefined)	i	-0.13	i	i	i	i	.	.	.	.
Cc1cccc(OCCCC(=O)NC2CCCCC2)c1	i	-0.28	i	i	-6.7*	i	i	i	i	i
COc1ccccc1NC(=O)CSc1ccc(-c2ccc(-n3ccnc3)cc2)nn1	i	-0.54	i	i	-5.1*	i	i	i	i	i
COc1ccc(S(=O)(=O)N2CCCCCC2)cc1C(=O)Nc1ccccn1	i	1.2	i	i	i	i	.	.	.	.
CC(c1ccccc1)C1CC(=O)N(C2CCCCC2)C1=O (centres undefined)	i	-2	i	i	i	i	.	.	.	.
C1CN(c2nc3nonc3nc2N2CCOCC2)CCO1	i	0	i	i	i	i	.	.	.	.
COc1ccccc1NC(=O)CCN1CCN(C)CC1	i	0.19	i	i	i	i	.	.	.	.
O=C(Nc1ccc(NC(=O)c2cccs2)cc1)c1cccnc1	i	-1.7	i	i	-5.8*	i	i	i	i	i
Cc1cccc2sc(NC(=O)c3ccc(Cl)s3)nc12	i	0.29	i	i	-7.1*	i	i	i	i	i
CCN1CCN(C(=O)C2CCN(Cc3cc(Cl)ccc3O)CC2)CC1	i	-0.3	i	i	-7.7*	i	i	i	i	i
COCCNc1ccc(S(=O)(=O)N2CCCC2)cn1	i	0.51	i	i	-5*	i	i	i	i	i
COCC(C)n1c(C)cc(C(=O)CSc2nc3ccccc3c(=O)[nH]2)c1C (centres undefined)	i	1	i	i	-7.7*	i	i	i	i	i
SMILES	RGS4 pot	Kir21 inh	RGS4 block	MrgX1 ag	MrgX1 antagonist	MrgX1 allo act	MrgX1 ant reconf	HEK293 Ca flux	HEK293 Ca counter	HEK293 Ca cntr2
CCn1cc([N+](=O)[O-])c(C(=O)Nc2nc(-c3ccc(C)cc3)c(C)s2)n1	i	-0.03	i	i	-10*	i	i	i	i	i
Cc1cccc(-c2nc(CSc3nc4c(c(=O)[nH]3)CCC4)c(C)o2)c1	i	1.9	i	i	-8.4*	i	82%*	i	i	i
COc1cc(C(=O)O)nc2ccc([N+](=O)[O-])cc12	i	0.43	i	i	i	i	.	.	.	.
Cc1ccc(S(=O)(=O)N2CCOCC2)cc1C(=O)Nc1nc(-c2cccnc2)cs1	i	2	i	i	-13*	i	i	i	i	i
Cc1ccccc1OCC(=O)OCC(=O)N1CCCc2ccccc21	i	0	i	i	i	i	.	.	.	.
COc1cccc(CCNC(=O)C2CCC(=O)N(C3CC3)C2)c1OC (centres undefined)	i	-0.26	i	.	.	.	.	.	.	.

Assay outcomes from PubChem BioAssay.
